Reference: ChEMBL document CHEMBL1125645, “Specific bradycardic agents. 2. Heteroaromatic modifications in the side chain of specific bradycardic benzazepinones: chemistry, pharmacology, and structure-activity relationships” (1991)
Activity calls are given as the source filed them. No cut-off for these calls is given here.

Assays:
[1] = test system: Rattus norvegicus; test: Hypotensive activity was evaluated in an anesthetized rat model as percent mean aortic blood pressure(mm hg) reduction 5 min after iv injection of 5 mg/kg; type: functional, Artery
In short: (§1)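 In pentobarbital-anesthetized (50 mg/kg ip), artificially ventilated male Chbb:THOM rats (200-250 g), mean aortic pressure was measured through a carotid artery cannula connected to an electromechanical transducer. Readings were taken before and 5 min after 5 mg/kg iv. Values are % change from baseline, ± SEM.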

[2] = test system: Rattus norvegicus; test: Bradycardic activity was evaluated in an anesthetized rat model as percent heart rate(beats/min) reduction 20 min after iv injection of 5 mg/kg of the compound; NA= Not active; type: functional, organism-based; parameters: dose 5 mg/kg
In short: (§2)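 Male Chbb:THOM rats, 200-250 g, anesthetized with pentobarbital sodium 50 mg/kg ip, with the trachea cannulated and artificial respiration given. Heart rate was recorded continuously by an ECG-triggered beat-to-beat tachograph before and at 5 and 20 min after a single iv injection of 5 mg/kg. Values are % change from pre-dose, reported ± SEM.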

[3] = test system: Rattus norvegicus; test: Bradycardic activity was evaluated in an anesthetized rat model as percent heart rate(beats/min) reduction 5 min after iv injection of 5 mg/kg of the compound; NA=Not active; type: functional, organism-based; parameters: dose 5 mg/kg; in short: as §2
[4] = test system: Rattus norvegicus; test: Bradycardic activity was evaluated in an anesthetized rat model as percent heart rate(beats/min) reduction 20 min after iv injection of 5 mg/kg; type: functional; in short: as §2
[5] = test system: Rattus norvegicus; test: Bradycardic activity was evaluated in an anesthetized rat model as percent heart rate(beats/min) reduction 5 min after iv injection of 5 mg/kg; type: functional; in short: as §2
[6] = (§3) delta HR Ratio measured as the ratio of delta HR(20 min)/delta HR (5 min); type: functional
In short: (§4)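 Duration-of-action index: the % heart-rate reduction at 20 min divided by that at 5 min after 5 mg/kg iv. Rats were male Chbb:THOM, pentobarbital-anesthetized and ventilated, with heart rate taken from an ECG-triggered tachograph.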

[7] = organism: Rattus norvegicus; test: (§5) Ratio of heart rate reduction to mean arterial blood pressure reduction; type: functional
In short: (§6)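 Selectivity parameter S: the % heart-rate reduction divided by the % mean arterial pressure reduction, both read 5 min after 5 mg/kg iv in anesthetized, ventilated male Chbb:THOM rats. Heart rate came from an ECG-triggered tachograph and pressure from a carotid cannula.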

[8] = as §5; type: tissue-based; in short: as §6
[9] = as §3; in short: as §4
[10] = test system: Rattus norvegicus; test: Hypotensive activity was evaluated in an anesthetized rat model as percent mean aortic blood pressure(mm hg) reduction 5 min after iv injection of 5 mg/kg of the compound; NA=Not active; type: functional, organism-based; parameters: dose 5 mg/kg; details: Artery; in short: as §1
[11] = test system: Rattus norvegicus; test: Bradycardic activity was evaluated in an anesthetized rat model as percent heart rate(beats/min) reduction 20 min after iv injection of 5 mg/kg of the compound; NA=Not active; type: functional, organism-based; parameters: dose 5 mg/kg; in short: as §2

COc1cc2c(cc1OC)CC(=O)N(CCCN(C)CCc1c[nH]cn1)CC2
Delta MAP [1]: -11% | Delta HR [2]: inactive | Delta HR [3]: inactive

COc1ccc2c(CCN(C)CCCN3CCc4cc(OC)c(OC)cc4CC3=O)csc2c1
Delta MAP [1]: -52% | Delta HR [4]: -60% | Delta HR [5]: -67% | Ratio [6]: 0.89 | Selectivity [7]: 1.3

COc1cc2c(cc1OC)CC(=O)N(CCCN(C)CCc1c[nH]c3c(C)cccc13)CC2
Selectivity [8]: 1.9 | Delta MAP [1]: -26% | Delta HR [4]: -44% | Delta HR [5]: -50% | Ratio [9]: 0.88

COc1cc2c(cc1OC)CC(=O)N(CCCN(C)CCc1scnc1C)CC2
Delta MAP [10]: inactive | Delta HR [3]: inactive | Delta HR [11]: inactive

COc1cc2c(cc1OC)CC(=O)N(CCCN(C)Cc1cccnc1)CC2
Delta MAP [10]: inactive | Delta HR [3]: inactive | Delta HR [11]: inactive

COc1cc2c(cc1OC)CC(=O)N(CCCN(C)CCc1cn(C)cn1)CC2
Delta MAP [1]: -10% | Delta HR [4]: -11% | Delta HR [5]: -10% | Ratio [6]: 1.1 | Selectivity [7]: 1
